According to ChEMBL document CHEMBL1773032, “Pierreiones A-D, solid tumor selective pyranoisoflavones and other cytotoxic constituents from Antheroporum pierrei” (J Nat Prod, 2011):

Key:
[1] = tested on: MC-38; assay: Selective toxicity against mouse C38 cells assessed as differential zone units at 66 ug/mL by disk diffusion soft agar colony formation assay relative to mouse L1210 cells; assay type: functional
Outline: (§1)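 Murine Colon 38 and leukemia L1210 cells tested in the disk diffusion soft agar colony formation assay. Differential cytotoxicity expressed as the difference in inhibition zone size between the two lines, in zone units (200 zone units = 6 mm).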

[2] = tested on: HCT-116; assay: Cytotoxicity against human HCT116 cells measured per disk after 5 days by hemocytometer counting; assay type: functional, cell-based
Outline: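 HCT-116 cells seeded at 5 × 10^4 cells per T25 flask in RPMI-1640 with 15% FBS, 1% penicillin-streptomycin and 1% glutamine, 37 °C, 5% CO2. Drug added at several concentrations on day 3, then incubated 120 h (5 d). Cells trypsinized, washed and resuspended in HBSS, counted by hemocytometer. Counts normalized to untreated control to give IC50.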

[3] = tested on: MC-38; assay: Selective toxicity against mouse C38 cells assessed as differential zone units at 0.23 ug/mL by disk diffusion soft agar colony formation assay relative to mouse L1210 cells; assay type: functional
Outline: (§2)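 Disk diffusion soft agar colony-formation assay with murine Colon 38 (colon adenocarcinoma) and L1210 (lymphocytic leukemia) cells. The zone of inhibited colony formation around each disk is measured in zone units, where 200 zone units = 6 mm. Selectivity is the solid tumor minus leukemia zone difference.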

[4] = tested on: MC-38; assay: Selective toxicity against mouse C38 cells assessed as differential zone units at 1.9 ug/mL by disk diffusion soft agar colony formation assay relative to mouse L1210 cells; assay type: functional; outline: as §1
[5] = tested on: MC-38; assay: Selective toxicity against mouse C38 cells assessed as differential zone units at 68 ug/mL by disk diffusion soft agar colony formation assay relative to mouse L1210 cells; assay type: functional; outline: as §1
[6] = tested on: MC-38; assay: Selective toxicity against mouse C38 cells assessed as differential zone units at 0.26 ug/mL by disk diffusion soft agar colony formation assay relative to mouse L1210 cells; assay type: functional; outline: as §1
[7] = tested on: MC-38; assay: Selective toxicity against mouse C38 cells assessed as differential zone units at 0.24 ug/mL by disk diffusion soft agar colony formation assay relative to mouse L1210 cells; assay type: functional; outline: as §2

Row | Structure (SMILES) | IC50 [2] [µg] | further results
1 | COc1cc(-c2coc3cc4c(cc3c2=O)C=CC(C)(C)O4)ccc1OC[C@@H](O)C(C)(C)O [PIERREIONE B] | 18 | Activity [1]: 300 Zone units
2 | C=C(C)[C@H]1Cc2c(ccc3c2O[C@@H]2COc4cc(OC)c(OC)cc4[C@@H]2C3=O)O1 [ROTENONE] | 0.045 | Activity [3]: 500 Zone units
3 | COc1cc(-c2coc3cc4c(c(OC)c3c2=O)C=CC(C)(C)O4)ccc1OCC=C(C)C [PIERREIONE C] | > 46 | –
4 | COc1cc(-c2coc3cc4c(cc3c2=O)C=CC(C)(C)O4)ccc1OCC=C(C)C [PIERREIONE D] | 30 | Activity [4]: 600 Zone units
5 | COc1cc(-c2coc3cc4c(c(OC)c3c2=O)C=CC(C)(C)O4)ccc1OC[C@@H](O)C(C)(C)O [PIERREIONE A] | 7.5 | Activity [5]: 300 Zone units
6 | C=C(C)[C@H]1Cc2c(ccc3c2O[C@@H]2COc4cc(OC)c(OC)cc4[C@]2(O)C3=O)O1 [ROTENOLONE] | 0.055 | Activity [6]: 450 Zone units
7 | COc1cc2c(cc1OC)[C@]1(O)C(=O)c3ccc4c(c3O[C@@H]1CO2)C=CC(C)(C)O4 [TEPHROSIN] | 0.04 | Activity [7]: 550 Zone units
